According to ChEMBL document CHEMBL1146554, “Antioxidative meroterpenoids from the brown alga Cystoseira crinita” (J Nat Prod, 2003):
Converted amounts (≈) assume the structure as drawn. The source made the active and inactive calls. No cut-off for these calls is given here.

What was measured:
MCF7 = assay: Cytotoxicity against human MCF7 cells; type: functional
Procedure, shortened: (§1)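 Cytotoxicity tested on HM02 gastric adenocarcinoma, HepG2 hepatocellular carcinoma and MCF7 breast adenocarcinoma lines following NCI standards.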

Microbotryum violaceum = assay: Antimicrobial activity against Microbotryum violaceum at 50 ug/disk by agar diffusion assay; type: functional, organism-based
Procedure, shortened: (§2)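 Agar diffusion assay with discs loaded at 50 µg/disk, run against the bacteria, fungi and the green microalga Chlorella fusca.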

[1] = target: Human immunodeficiency virus type 1 reverse transcriptase (Human immunodeficiency virus 1) (UniProt Q72547); assay: Inhibition of HIV1 reverse transcriptase at 66 ug/ml by ELISA
Procedure, shortened: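 HIV-1 RT activity inhibition measured by ELISA with the test compound at 66 µg/mL.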

[2] = Antioxidant activity assessed as inhibition of FeSO4-induced lipid peroxidation at 164 uM by TBARS assay; type: functional
Procedure, shortened: (§3)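 Linolenic acid methyl ester oxidized under FeSO4 catalysis in 50 mM phosphate buffer pH 7.2 at 50 °C. BHT in ethanol added to stop further oxidation. TBARS developed with trichloroacetic and thiobarbituric acid, 60 °C for 30 min. Read A532 minus A600 background. % inhibition calculated versus uninhibited control, with blank and sample-blank corrections.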

[3] = system: Radical scavenging activity; assay: Antioxidant activity assessed as DPPH radical scavenging activity at 23 uM after 30 mins; type: functional
Procedure, shortened: (§4)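 Samples in EtOH (100 µL) mixed with 25 µL of 1 mM DPPH in EtOH plus 75 µL EtOH, then shaken briefly. Kept 30 min at room temperature in the dark. Absorbance read at 517 nm. % scavenging calculated against control, with blank and sample-blank corrections.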

Mycotypha microspora = assay: Antimicrobial activity against Mycotypha microspora at 50 ug/disk by agar diffusion assay; type: functional, organism-based; procedure, shortened: as §2
HepG2 [4] = assay: Cytotoxicity against human HepG2 cells at 10 ug/ml; type: functional; details: read-out: GI
Escherichia coli = assay: Antimicrobial activity against Escherichia coli at 50 ug/disk by agar diffusion assay; type: functional, organism-based; procedure, shortened: as §2
[5] = system: Radical scavenging activity; assay: Antioxidant activity assessed as DPPH radical scavenging activity at 58 uM after 30 mins; type: functional; procedure, shortened: as §4
[6] = Antioxidant activity assessed as inhibition of FeSO4-induced lipid peroxidation at 16 uM by TBARS assay; type: functional; procedure, shortened: as §3
[Chlorella] fusca = Antimicrobial activity against 'Chlorella' fusca at 50 ug/disk by agar diffusion assay; type: functional, organism-based; details: Scenedesmus fuscus; procedure, shortened: as §2
[7] = system: Radical scavenging activity; assay: Antioxidant activity assessed as DPPH radical scavenging activity at 12 uM after 30 mins; type: functional; procedure, shortened: as §4
[8] = ABTS radical scavenging activity assessed as trolox equivalents by TEAC assay; type: physicochemical
Procedure, shortened: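 ABTS radical cation made by passing ABTS in PBS through manganese dioxide, then filtered (0.2 µm). Diluted in 5 mM PBS pH 7.4 to A734 0.700 and preincubated 2 h at room temperature. 1 mL radical mixed with 200 µL ethanolic sample, vortexed 30 s, centrifuged. A734 of lower phase read exactly 2 min after mixing. PBS and ethanol blanks included. Trolox standards used; value is mM Trolox equivalent to 1.0 mM compound.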

Priestia megaterium = assay: Antimicrobial activity against Bacillus megaterium at 50 ug/disk by agar diffusion assay; type: functional, organism-based; procedure, shortened: as §2
[9] = system: Radical scavenging activity; assay: Antioxidant activity assessed as DPPH radical scavenging activity at 115 uM after 30 mins; type: functional; procedure, shortened: as §4
[10] = Antioxidant activity assessed as inhibition of FeSO4-induced lipid peroxidation at 33 uM by TBARS assay; type: functional; procedure, shortened: as §3
[11] = system: Radical scavenging activity; assay: Antioxidant activity assessed as DPPH radical scavenging activity at 230 uM after 30 mins; type: functional; procedure, shortened: as §4
[12] = Superoxide radical scavenging activity assessed as trolox equivalents by photochemiluminescence assay
Procedure, shortened: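 Photochemiluminescence with luminol acting as photosensitizer and detection reagent, generating superoxide. Mix of 2.29 mL reagent 1 (solvent/diluent), 200 µL buffer reagent, 25 µL photosensitizer and 10 µL sample in ethanol or Trolox standard in water. Antioxidant capacity taken from the integral under the curve and expressed as Trolox equivalents.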

[13] = Antioxidant activity assessed as inhibition of FeSO4-induced lipid peroxidation at 82 uM by TBARS assay; type: functional; procedure, shortened: as §3
[14] = Cytotoxicity against human HM02 cells; type: functional; procedure, shortened: as §1
[15] = system: Aspergillus pseudoglaucus; assay: Antimicrobial activity against Eurotium repens at 50 ug/disk by agar diffusion assay; type: functional, organism-based; procedure, shortened: as §2
HepG2 [16] = assay: Cytotoxicity against human HepG2 cells; type: functional; procedure, shortened: as §1
[17] = Antioxidant activity assessed as inhibition of FeSO4-induced lipid peroxidation at 8 uM by TBARS assay; type: functional; procedure, shortened: as §3
[18] = system: Radical scavenging activity; assay: Antioxidant activity assessed as DPPH radical scavenging activity at 6 uM after 30 mins; type: functional; procedure, shortened: as §4

SMILES | GI50 (MCF7) [µg/mL] | LC50 (MCF7) [µg/mL] | TGI (MCF7) [µg/mL] | Activity (Microbotryum violaceum) | Activity [1] | inhibition [2] [%] | Activity [3] [%] | Activity (Mycotypha microspora) | inhibition of growth at 10 µg/mL (HepG2 [4]) [%] | Activity (Escherichia coli) | Activity [5] [%] | inhibition [6] [%] | Activity ([Chlorella] fusca) | Activity [7] [%] | Activity [8] [mmol/L] | Activity (Priestia megaterium) | Activity [9] [%] | inhibition [10] [%] | Activity [11] [%] | Activity [12] [mmol/L] | also measured
C/C(=C/CC/C(C)=C/CC/C(C)=C\C(=O)C/C(C)=C/Cc1cc(O)cc(C)c1O)CO | 1.8 (≈ 4.22 µM) | > 10 | 4 (≈ 9.38 µM) | inactive | inactive | 73.4 | 31.2 | inactive | 87 | inactive | 80.1 | 18.3 | inactive | 15.2 | 0.09 | inactive | 96 | 31.5 | 96.7 | 0.51 | inhibition [13]: 69.8%; GI50 [14]: 1.8 µg/mL (≈ 4.22 µM); LC50 [14]: > 10 µg/mL; TGI [14]: 6 µg/mL (≈ 14.1 µM); Activity [15]: inactive; GI50 (HepG2 [16]): 6.8 µg/mL (≈ 15.9 µM); LC50 (HepG2 [16]): > 10 µg/mL; TGI (HepG2 [16]): > 10 µg/mL; inhibition [17]: 12%; Activity [18]: 9.1%
C/C(=C/CC/C(C)=C/CC/C(C)=C/C(=O)C/C(C)=C/Cc1cc(O)cc(C)c1O)CO | 2.2 (≈ 5.16 µM) | > 10 | 5.1 (≈ 12 µM) | inactive | inactive | 73.7 | 25.1 | inactive | 86 | inactive | 64.8 | 14.8 | inactive | 12.3 | 0.09 | inactive | 96.1 | 32.1 | 96.4 | 0.59 | inhibition [13]: 67.2%; GI50 [14]: 2.3 µg/mL (≈ 5.39 µM); LC50 [14]: > 10 µg/mL; TGI [14]: 7.4 µg/mL (≈ 17.3 µM); Activity [15]: inactive; GI50 (HepG2 [16]): 7.1 µg/mL (≈ 16.6 µM); LC50 (HepG2 [16]): > 10 µg/mL; TGI (HepG2 [16]): > 10 µg/mL; inhibition [17]: 10.6%; Activity [18]: 8%
